An excerpt weighted towards active compounds, which were near 4.1% of everything screened.
AHR act – activators of human aryl hydrocarbon receptor. hit rate 2.5% among 320,000. activation, % at 5 µM. AID 2796. P35869. AHR-responsive luciferase reporter cells, luminescence; in the data active = activation above about 47%;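 also: 0% = vehicle wells and 100% = reference agonist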
Target sequence (P35869 whole entry, looked up): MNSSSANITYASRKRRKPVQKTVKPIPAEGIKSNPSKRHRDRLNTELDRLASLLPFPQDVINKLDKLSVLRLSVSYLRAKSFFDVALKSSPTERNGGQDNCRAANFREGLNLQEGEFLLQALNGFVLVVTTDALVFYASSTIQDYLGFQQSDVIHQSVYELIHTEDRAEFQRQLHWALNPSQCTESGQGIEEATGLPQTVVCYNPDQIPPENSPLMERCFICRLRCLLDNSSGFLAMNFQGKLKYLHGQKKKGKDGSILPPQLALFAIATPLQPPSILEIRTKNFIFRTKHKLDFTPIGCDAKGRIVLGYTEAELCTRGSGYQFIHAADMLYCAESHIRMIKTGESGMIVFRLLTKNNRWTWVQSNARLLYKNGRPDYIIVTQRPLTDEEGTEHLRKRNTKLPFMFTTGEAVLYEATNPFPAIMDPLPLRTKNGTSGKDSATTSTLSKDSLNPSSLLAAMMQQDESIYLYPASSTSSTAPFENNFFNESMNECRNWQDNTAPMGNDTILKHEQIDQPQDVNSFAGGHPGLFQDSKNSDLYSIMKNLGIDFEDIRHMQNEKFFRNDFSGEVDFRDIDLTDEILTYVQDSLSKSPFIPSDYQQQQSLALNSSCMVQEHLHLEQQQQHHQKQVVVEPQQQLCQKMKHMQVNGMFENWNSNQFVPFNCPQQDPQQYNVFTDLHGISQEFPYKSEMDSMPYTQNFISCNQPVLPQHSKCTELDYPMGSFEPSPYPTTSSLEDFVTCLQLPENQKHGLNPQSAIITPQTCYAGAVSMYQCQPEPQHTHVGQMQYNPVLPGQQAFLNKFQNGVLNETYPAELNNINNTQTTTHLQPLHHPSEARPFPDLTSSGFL
SMARCA2 activ – increases SMARCA2 function in MMTV reporter cells; MG213 cells, MMTV-luciferase reporter, dexamethasone, overnight; activation, % at 9.1 µM; hit rate 1% among 370,000; AID 652017; in the data active = activation above about 7.8%;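 also: 0% = vehicle wells and 100% = reference activator wells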
Efflux pump inh – antifungal efflux pump inhibition, Nile Red retention; S. cerevisiae Candida pump triplex; inhibition, % at 10 µM; hit rate 0.44% among 330,000;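 active = plate passing quality check with inhibition over a set limit, or well fluorescence over plate mean plus 4 SD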;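 also: Nile Red retained in pooled yeast measured as flow cytometry median fluorescence; 0% = buffer negative control and 100% = Enniatin B positive control; higher means more Nile Red kept so more efflux inhibition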
TbMetRS inhib – Trypanosoma brucei MetRS inhibition; purified T. brucei MetRS, ATP depletion, Kinase-Glo luminescence; inhibition, % at 11.9 µM; hit rate 0.4% among 360,000;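 active = inhibition above a per-plate cutoff of the control wells' mean inhibition plus 3 SD, cut at about 5.5% in these data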;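 also: 0% = DMSO wells median and 100% = median of wells with control inhibitor compound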
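assay system = parasite MetRS enzyme | timing = 15 min preincubation, 2 h reaction, all 25 °C | evaluation = percent inhibition relative to median high and low control wells | medium = HEPES buffer containing pyrophosphatase, BSA, spermine, DTT | compound = single dose, 11.9 µM final nominal, 0.9% final DMSO | detection = Kinase-Glo luminescence, ATP depletion format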
TAG inh – inhibitors of triacylglycerol accumulation; hit rate 0.66% among 230,000; H9c2 cells, Nile Red lipid (TAG) fluorescence; cells loaded with 200 µM oleic acid; inhibition, % at 12.5 µM;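 active = pattern-corrected inhibition of lipid staining of at least 50% with the nuclear-stain viability signal not falling by more than 50%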;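 also: 0% = DMSO wells and 100% = triacsin C control wells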
Active calls of the source: *; . = no result given.

SMILES | AHR act | SMARCA2 activ | Efflux pump inh | TbMetRS inhib | TAG inh
C[C@@H]1CN([C@H](C)CO)C(=O)CCCn2nncc2CO[C@H]1CN(C)C(=O)Nc1ccc2c(c1)OCCO2 | . | 3.7 | . | . | .
O=C(Nc1ccccc1)OC[C@@H]1CSCCS(=O)(=O)N1 | . | -0.5 | . | . | .
COc1ccc(-c2nc(SCC(=O)NC3CCCC3)c(-c3ccc(OC)cc3)[nH]2)cc1 | 48.9* | -0.8 | 0.3 | -0.3 | 27.4
CCOc1ccc(-n2c(SCC(=O)Nc3ccc(S(=O)(=O)Nc4nccs4)cc3)nnc2-c2ccccc2)cc1 | . | 3.6 | . | . | .
CCCCNC(=O)C1(C(C)=O)CC(C(=O)OCC)=NO1 (centres undefined) | . | -2.7 | . | . | .
Cc1cc(C)cc(NC2=C(N)C(=O)c3ccccc3C2=O)c1 | 54.7* | . | -0.1 | -0.6 | .
CC(C)N(C[C@@H]1CSCCS(=O)(=O)N1)C1CCCCC1 | . | -1.8 | . | . | .
COc1cc(-c2nc3c4ccccc4nc(=S)n3[nH]2)cc(OC)c1OC | 71.3* | -2.4 | 0.0 | 1.6 | 4.7
CSc1ncccc1C(=O)OCC(=O)c1cc(C)n(C)c1C | 0.3 | 0.3 | -0.4 | -0.2 | 19.4
CCc1cc2c(nc1CC)CCCN2S(=O)(=O)c1c(C)noc1C | . | -4.2 | . | . | .
Cn1c(N=NC(=O)c2ccccc2)c(O)c2ccccc21 | 95.7* | 1.0 | 0.0 | -0.5 | .
Cc1cccc(NC(=O)c2ccc3nccnc3c2)n1 | 48.4* | 0.5 | -0.6 | 0.0 | 1.1
Cc1cc2c(NC(=O)Nc3ccc(C(F)(F)F)cc3)cccc2nn1 | 54.7* | -5.8 | 0.0 | 0.0 | -17.4
COc1ccccc1NC(=S)N1CCC(c2nc3cc(C)c(C)cc3[nH]2)CC1 | 52.0* | -2.3 | -0.2 | 0.6 | .
C(=N\Nc1nc(-c2cccnc2)nc2ccccc12)/c1ccccc1 | 58.0* | 5.2 | 0.2 | -1.0 | 24.9
CCCOC(=S)N/C(=N\S(=O)(=O)c1ccccc1)c1ccccc1 | 2.3 | 7.9* | 0.5 | -0.5 | .
CN(C)c1ccc(CNn2cnnc2SCC(=O)NC(C)(C)C)cc1 | 3.5 | -2.9 | -0.2 | -0.8 | 7.6
CCN1CCN(Cc2ccc(NC(=O)c3cc(NC(=O)c4nccnc4N)cc(OC)c3)cc2C(F)(F)F)CC1 | 9.3 | 3.9 | 0.0 | 0.4 | 15.2
COC(=O)[C@]12C[C@H](CC(=O)N3CCC(c4ccccc4)CC3)C(=O)N(Cc3ccc(Cl)cc3Cl)C1=C[C@H](C(C)C)O[C@@H]2C1CC1 | . | -2.9 | . | . | .
CCOC(=S)N/C(=N\S(=O)(=O)c1ccccc1)c1ccccc1 | 4.9 | -0.5 | -0.3 | 0.3 | -0.5
CCOc1ccc(NC(=O)Nc2cccnc2)cc1 | 61.4* | 2.1 | 0.1 | -1.6 | 4.2
O=C(Nc1cccc(-c2cn3cccnc3n2)c1)c1ccc2c(c1)OCO2 | 48.7* | 3.8 | 0.0 | -0.2 | .
CCOC(=O)C1CCN(C(=O)Cn2cnc3sc(C)c(S(=O)(=O)N4CCCCC4)c3c2=O)CC1 | -1.1 | -2.0 | 0.2 | -0.9 | .
Cc1ccc2nc(SC(C)C(=O)N3CCCC3)[nH]c2c1 (centres undefined) | 73.1* | -2.4 | 0.2 | 1.4 | -9.0
CCc1nnc(SCC(=O)Nc2ccc3c(c2)OCO3)n1CC | 50.3* | -1.7 | 0.0 | 0.1 | 5.9
SMILES | AHR act | SMARCA2 activ | Efflux pump inh | TbMetRS inhib | TAG inh
Cc1ccc(CNC(=O)CCS(=O)(=O)c2cc3c(cc2Br)CCN3C(=O)C2CC2)o1 | . | -0.5 | . | . | .
O=C1C=C(c2ccc3c(c2)OCO3)C[C@@H](c2ccc3c(c2)OCO3)C1 | 60.9* | 0.3 | -0.1 | -0.3 | -4.8
Cc1ccc(-n2c(SCC(=O)c3ccc(Br)cc3)nnc2-c2ccncc2)cc1 | . | -2.9 | . | . | .
COc1ccc(Cl)cc1NC(=O)C/C(C)=N/NC(=O)c1ccccc1[N+](=O)[O-] | 20.7 | -1.3 | -0.1 | 0.0 | .
CCN1CCN(C(=O)c2cc3c(-c4ccc(Cl)cc4)nn(C)c3s2)CC1 | 63.5* | -1.0 | 0.1 | -1.1 | 12.5
Cc1ccc2c(c1)c1c(n2CC(O)CNC2CCCC2)CCCC1 (centres undefined) | 3.4 | -5.9 | -0.1 | -0.4 | 99.2*
N#Cc1ccc(C(=O)NCC2CCN(C(=O)C(=O)c3cccs3)CC2)cc1 | . | -1.6 | . | . | .
COc1ccc(C2CC(=O)C(c3ccccc3C)=CN2Cc2ccccc2)cc1 (centres undefined) | . | -4.8 | . | . | .
O=C(Oc1ccc(Br)cc1C(=O)/C=C/c1ccccc1F)c1ccco1 | 56.5* | -0.9 | 0.0 | 0.0 | 3.8
CCOc1ccc(N=C2NC(=O)S/C2=C\c2ccc(N(C)C)cc2)cc1 | 62.2* | 3.6 | 0.5 | -0.2 | -58.2
COC(=O)[C@]12C[C@H](CC(=O)NCC34CC5CC(CC(C5)C3)C4)C(=O)N(Cc3ccccc3)C1=C[C@H](C(C)(C)C)O[C@@H]2C | . | 1.2 | . | . | .

Screens deposited in PubChem by several laboratories.
